Consider 14 molecules from ChEMBL document CHEMBL1122208, “Inhibitors of hepatic mixed-function oxidases. 4. Effects of benzimidazole and related compounds on aryl hydrocarbon hydroxylase activity from phenobarbitone and 3-methylcholanthrene induced rats” (J Med Chem, 1982).

pIC50, pKd: −log10 of the molar value. Where a name gives a salt, the structure may show the parent alone.

In data set [1] the target is T1, Cytochrome P450 2B1 (Rattus norvegicus, UniProt P00176).
T1 sequence (P00176 whole entry): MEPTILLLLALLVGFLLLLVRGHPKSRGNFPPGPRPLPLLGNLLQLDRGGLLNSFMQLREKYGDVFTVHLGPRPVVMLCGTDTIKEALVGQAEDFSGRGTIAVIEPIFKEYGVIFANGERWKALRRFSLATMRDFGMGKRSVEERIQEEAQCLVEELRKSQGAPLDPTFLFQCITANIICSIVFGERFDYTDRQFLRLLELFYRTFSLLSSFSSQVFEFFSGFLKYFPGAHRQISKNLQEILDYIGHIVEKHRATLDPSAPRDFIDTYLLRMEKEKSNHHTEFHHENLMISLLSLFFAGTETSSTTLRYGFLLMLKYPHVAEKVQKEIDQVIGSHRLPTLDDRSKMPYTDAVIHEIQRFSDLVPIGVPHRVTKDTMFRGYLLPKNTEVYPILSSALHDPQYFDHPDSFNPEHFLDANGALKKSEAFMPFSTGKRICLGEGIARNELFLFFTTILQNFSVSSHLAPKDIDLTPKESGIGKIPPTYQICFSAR
The data set is described as follows: Interaction with cytochrome P450 in Phenobarbitone-induced rat hepatic microsomes. The format is ADME, Liver. As to conditions: read-out: Ks. The method, boiled down:
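Microsomes came from immature male Wistar rats dosed with phenobarbitone, 80 (mg/kg)/day ip for 3 days, and starved 24 h before sacrifice. Difference spectra recorded at 1 mg/mL microsomal protein. Ks obtained in duplicate from abscissal intercept of a double-reciprocal plot of ΔOD (peak-trough) against compound concentration, using five to eight concentrations.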

In data set [2] the target is T2, aryl hydrocarbon hydroxylase (cytochrome P450 1A1) (Rattus norvegicus, UniProt P00185).
T2 sequence (P00185 whole entry): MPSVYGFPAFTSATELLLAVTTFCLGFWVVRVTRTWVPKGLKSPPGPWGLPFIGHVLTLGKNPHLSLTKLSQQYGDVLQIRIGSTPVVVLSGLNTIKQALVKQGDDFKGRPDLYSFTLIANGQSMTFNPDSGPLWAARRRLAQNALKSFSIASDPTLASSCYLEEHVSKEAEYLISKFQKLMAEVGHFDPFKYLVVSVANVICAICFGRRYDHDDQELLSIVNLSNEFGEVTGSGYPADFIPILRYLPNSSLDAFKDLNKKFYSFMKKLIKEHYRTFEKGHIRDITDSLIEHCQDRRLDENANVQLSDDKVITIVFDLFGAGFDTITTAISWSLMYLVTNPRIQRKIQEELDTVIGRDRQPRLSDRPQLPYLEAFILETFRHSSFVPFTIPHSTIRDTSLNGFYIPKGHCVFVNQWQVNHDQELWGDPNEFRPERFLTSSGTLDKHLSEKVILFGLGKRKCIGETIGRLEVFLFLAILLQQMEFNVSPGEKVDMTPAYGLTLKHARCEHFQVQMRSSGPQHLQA
The data set is described as follows: Effect on Aryl hydrocarbon hydroxylase activity in 3-methylcolanthrene-induced rat liver microsomes at 4.3x10E-4M. Format: ADME, Microsome. As to conditions: 3-methylcholanthrene-induced rat liver microsomes, read-out: Control. The method, boiled down:
(§1)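 Liver microsomes from immature male Wistar rats (100-150 g) given one 3-MC dose (25 mg/kg in corn oil, ip) 3 days before sacrifice, starved 24 h. Incubation: benzo[a]pyrene 357 nmol, MgCl2 3.0 μmol, NADPH 0.50 μmol, 1.2 mg protein, 0.1 M potassium phosphate pH 7.4 (3.0 mL), 6 min, 37 °C. Compound added from 0.07 N HCl or Me2SO-water stock at near-maximal solubility. Fluorescent phenols read ex 396/em 522 nm. Value is % of solvent control, mean of three determinations.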
(In general: Liver microsomes are vesicles of endoplasmic reticulum, rich in cytochrome P450 enzymes.)

The target in data set [3] is T2, aryl hydrocarbon hydroxylase (cytochrome P450 1A1). The data set is described as follows: Inhibition of Aryl hydrocarbon hydroxylase in phenobarbitone-treated rats. As to conditions: read-out: I50. The essentials: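 Microsomes from immature male Wistar rats (100-150 g) given PB 80 (mg/kg)/day ip for 3 days, starved 24 h. Incubation: BP 285 nmol, MgCl2 3.0 μmol, NADPH 0.50 μmol, protein 1.2 mg, 0.1 M K phosphate pH 7.4, 3.0 mL. Run 10 min at 37 °C. Phenol fluorescence read at ex 396/em 522 nm. I50 by linear regression over five to eight inhibitor concentrations, mean of duplicates.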

Data set [4] deals with T3, cytochrome P450 (cytochrome P450 1A1) (Rattus norvegicus, UniProt P00185).
T3 sequence (P00185 whole entry): T2 sequence (P00185 whole entry)
The data set is described as follows: Interaction with cytochrome P450 in 3-methylcholanthrene-induced rat hepatic microsomes. As to conditions: read-out: Ks. The format is ADME, Liver. The method, boiled down:
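Hepatic microsomes from immature male Wistar rats given 3-MC (25 mg/kg in corn oil, ip, single dose) 3 days before sacrifice, starved 24 h. Optical difference spectra recorded at 1 mg/mL microsomal protein. Ks taken from abscissal intercept of double-reciprocal plot of ΔOD (peak-trough) vs concentration, five to eight concentrations, in duplicate.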

In data set [5] the target is T1, Cytochrome P450 2B1. The data set is described as follows: Inhibition of Aminopyrine N-demethylase in Phenobarbitone-treated rats. As to conditions: read-out: I50. The method, boiled down: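 Hepatic microsomes from immature male Wistar rats dosed with PB 80 (mg/kg)/day ip for 3 days and starved 24 h. Prepared in 0.1 M potassium phosphate pH 7.4. Aminopyrine N-demethylation followed by formaldehyde formation. Results expressed as molar I50.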

Data set [6] concerns the target T2, aryl hydrocarbon hydroxylase (cytochrome P450 1A1). Kind of data set: Effect on Aryl hydrocarbon hydroxylase activity in 3-methylcolanthrene-induced rat liver microsomes at 3.6x10E-4M. Format: ADME, Microsome. As to conditions: 3-methylcholanthrene-induced rat liver microsomes, read-out: Control. The essentials: (§2)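 Liver microsomes from immature male Wistar rats (100-150 g) given one 3-MC dose (25 mg/kg in corn oil, ip) 3 days before sacrifice, starved 24 h. Incubation: BP 357 nmol, MgCl2 3.0 μmol, NADPH 0.50 μmol, protein 1.2 mg, 0.1 M K phosphate pH 7.4, 3.0 mL final volume. Run 6 min at 37 °C. Fluorescent phenols read at ex 396/em 522 nm. Activity given as % of solvent control, mean of three determinations, at roughly maximum solubility.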

Data set [7] can be described thus: Partition coefficient (logP). The format is physicochemical. As to conditions: octanol/water.
Data set [8] has as its target T2, aryl hydrocarbon hydroxylase (cytochrome P450 1A1). The data set is described as follows: Effect on Aryl hydrocarbon hydroxylase activity in 3-methylcolanthrene-induced rat liver microsomes at 2.3x10E-4M. The format is ADME, Microsome. As to conditions: 3-methylcholanthrene-induced rat liver microsomes, read-out: Control. The essentials: as §2
Data set [9] deals with T3, cytochrome P450 (cytochrome P450 1A1). The data set is described as follows: Interaction (Ks) with cytochrome P450 in 3-methylcholanthrene-induced rat hepatic microsomes. Format: ADME, Liver. As to conditions: read-out: Ks. The essentials: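 Optical difference spectra recorded with microsomes from 3-MC-treated rats (25 mg/kg in corn oil, ip, 3 days) at 1 mg/mL protein. Ks taken from the abscissal intercept of double-reciprocal plots of ΔOD (peak-trough) against five to eight compound concentrations, determined in duplicate.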

For data set [10], the target named is T1, Cytochrome P450 2B1. The data set is described as follows: Interaction (Ks) with cytochrome P450 in phenobarbitone-induced rat hepatic microsomes. The format is ADME, Liver. As to conditions: read-out: Ks. The method, boiled down:
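Difference spectra recorded with microsomes from PB-treated rats (80 (mg/kg)/day ip, 3 days) at 1 mg/mL microsomal protein. Ks obtained in duplicate from double-reciprocal plots of ΔOD (peak-trough) versus five to eight ligand concentrations, using the abscissal intercept.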

Data set [11] has as its target T2, aryl hydrocarbon hydroxylase (cytochrome P450 1A1). The data set is described as follows: Effect on Aryl hydrocarbon hydroxylase activity in 3-methylcolanthrene-induced rat liver microsomes at 5.0x10E-5M. Format: ADME, Microsome. As to conditions: 3-methylcholanthrene-induced rat liver microsomes, read-out: Control. The essentials: as §2
Data set [12] has the same target. The data set is described as follows: Effect on Aryl hydrocarbon hydroxylase activity in 3-methylcolanthrene-induced rat liver microsomes at 1.7x10E-4M. The format is ADME, Microsome. As to conditions: 3-methylcholanthrene-induced rat liver microsomes, read-out: Control. The essentials:
as §2

For data set [13] the target is unchanged. The data set is described as follows: Effect on Aryl hydrocarbon hydroxylase activity in 3-methylcolanthrene-induced rat liver microsomes at 5.9x10E-4M. As to conditions: 3-methylcholanthrene-induced rat liver microsomes, read-out: Control. The format is ADME, Microsome. The essentials: as §2
Data set [14] shares this target. The data set is described as follows: Effect on Aryl hydrocarbon hydroxylase activity in 3-methylcolanthrene-induced rat liver microsomes at 1.2x10E-3M. Format: ADME, Microsome. As to conditions: 3-methylcholanthrene-induced rat liver microsomes, read-out: Control. The essentials: as §1
Data set [15] has the same target. Kind of data set: Effect on Aryl hydrocarbon hydroxylase activity in 3-methylcolanthrene-induced rat liver microsomes at 8x10E-4M. As to conditions: 3-methylcholanthrene-induced rat liver microsomes, read-out: Control. Format: ADME, Microsome. The essentials: as §1
The target is the same in data set [16]. The data set is described as follows: Effect on Aryl hydrocarbon hydroxylase activity in 3-methylcolanthrene-induced rat liver microsomes at 5.2x10E-5M. The format is ADME, Microsome. As to conditions: 3-methylcholanthrene-induced rat liver microsomes, read-out: Control. The method, boiled down: as §2

On to `c1ccc(-c2c[nH]cn2)cc1`, for which the pKd was 5.96 at Cytochrome P450 2B1 [1] and 5.77 in data set [4]. Further, in data set [2], the activity at 0.00043 M stood at 83%. Moreover, the pIC50 in data set [3] is 4.48; at Cytochrome P450 2B1 [5], 5.13.
One may read the logP as the decadic logarithm of the partition coefficient of the neutral form, usually between octanol and water. Lower therefore signals a more hydrophilic compound. Turning to `CCCCCc1nc2ccccc2[nH]1`, the activity at 0.00036 M in [6] worked out at 89%. In addition, the pIC50 in data set [3] is 4.09; on Cytochrome P450 2B1 [5], 4.30. The molecule also returned a logP in [7] of 3.85.
In the case of `Cc1nc2cc(C)c(C)cc2[nH]1`, the figures for the pKd (at Cytochrome P450 2B1 [1]; in data set [4]) were 4.00 and 4.55, respectively. Moreover, the pIC50 was 3.77 in [3] and 3.43 on Cytochrome P450 2B1 [5]. The activity at 0.00023 M in data set [8] came to 77%. The logP in [7] was 2.85.
On to `c1ccc2cc3[nH]cnc3cc2c1`, for which the pKd was 4.09 in [9] and 4.82 on Cytochrome P450 2B1 [10]. Moreover, the pIC50 in [3] is 4.08; on Cytochrome P450 2B1 [5] it was 4.28.
Consider `CCc1nc2cc(C)c(C)cc2[nH]1`, for which the pIC50 in data set [3] was 3.96; at Cytochrome P450 2B1 [5] it was 3.74. Moreover, in data set [7], the logP was determined as 3.35.
For `Cc1ccc2[nH]cnc2c1`, the values for the pKd (on Cytochrome P450 2B1 [1]; in data set [9]) were 4.21 and 3.68, respectively.
For `CCCCCCCCCCCc1nc2ccccc2[nH]1`, the pIC50 in [3] is 4.74; at Cytochrome P450 2B1 [5], 4.82. Moreover, the logP in [7] amounted to 6.85. Moreover, the activity at 50 µM in data set [11] came out at 103%.
`Cc1nc2ccccc2[nH]1`: the pKd on Cytochrome P450 2B1 [1] was 3.36; in data set [4] it was 3.29. Further, the figures for the pIC50 (in [3]; on Cytochrome P450 2B1 [5]) were 3.17 and 2.97, respectively. For the same molecule, the logP in data set [7] amounted to 1.85.
Take `CCCCCCCc1nc2ccccc2[nH]1`: in data set [12], the activity at 0.00017 M came out at 93%. The pIC50 in data set [3] is 4.62; on Cytochrome P450 2B1 [5], 4.59. The molecule also registered a log partition coefficient (logP) in data set [7] of 4.85.
`CCCc1nc2ccccc2[nH]1`: the pIC50 in data set [3] is 3.32; on Cytochrome P450 2B1 [5], 3.52. Also, the lipophilicity (logP) in data set [7] was 2.85. In data set [13], the activity at 0.00059 M worked out at 99%.
As for `CCc1nc2ccccc2[nH]1`, the pIC50 in [3] was 3.20; on Cytochrome P450 2B1 [5] it was 3.17. The same molecule showed a log partition coefficient (logP) in data set [7] of 2.35.
With `c1ccc2[nH]cnc2c1` [BENZIMIDAZOLE], the pKd was 3.96 on Cytochrome P450 2B1 [1] and 2.49 in data set [4]. For the same molecule, the results for the pIC50 (in [3]; at Cytochrome P450 2B1 [5]) were 2.96 and 3.01, respectively. This molecule also showed a logP in [7] of 1.35. In addition, in data set [14], the activity at 0.0012 M was determined as 101%.
As to `Cc1cc2nc[nH]c2cc1C` [DIMEDAZOL], the pKd on Cytochrome P450 2B1 [1] was 4.21; in [4], 3.49. Further, the values for the pIC50 (in data set [3]; at Cytochrome P450 2B1 [5]) were 4.01 and 3.74, respectively. Besides, in [15], the activity at 0.0008 M is 69%. Further, the log partition coefficient (logP) in [7] was 2.35.
As for `CCCC(C(=O)OCCN(CC)CC)(c1ccccc1)c1ccccc1` [PROADIFEN HYDROCHLORIDE], the pIC50 in data set [3] was 4.66; on Cytochrome P450 2B1 [5], 5.09. Moreover, the activity at 52 µM in [16] turned out to be 105%.
